The text below walks through data of ChEMBL document CHEMBL2021883, “Amino acid, dipeptide and pseudodipeptide conjugates of ring-substituted 8-aminoquinolines: synthesis and evaluation of anti-infective, β-haematin inhibition and cytotoxic activities” (Eur J Med Chem, 2012).

A word on the IC50: it is the point on the concentration scale where inhibition reaches its midpoint. In general, MIC refers to the smallest concentration in the dilution series that meets the test's criterion for growth inhibition.

Converted amounts (≈) assume the structure as drawn. The source made the active and inactive calls.

Data set [1] has as its system Plasmodium falciparum. Kind of data set: Antimalarial activity against chloroquine-resistant Plasmodium falciparum W2 assessed as plasmodial LDH activity. Format: functional, organism-based.
Data set [2] deals with Candida albicans. Kind of data set: Antifungal activity against Candida albicans at 20 ug/ml. Format: functional, organism-based. The method, boiled down:
(§1)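 Broth dilution antifungal testing followed the NCCLS reference method for yeasts, with 20 as the highest test concentration. MIC was the lowest concentration with no detectable growth. MFC was the lowest concentration killing the organism.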

Data set [3] deals with Nakaseomyces glabratus. Kind of data set: Fungicidal activity against Candida glabrata at 20 ug/ml. Format: functional, organism-based. An outline of the steps: as §1
Data set [4] relates to Cryptococcus neoformans. Kind of data set: Antifungal activity against Cryptococcus neoformans. Format: functional, organism-based. The method, boiled down:
(§2)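 Yeasts and A. fumigatus were tested by broth microdilution following the NCCLS antifungal standards. The highest test concentration was 20.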

The test system of data set [5] is Nakaseomyces glabratus. Kind of data set: Antifungal activity against Candida glabrata at 20 ug/ml. It counts as functional, organism-based. The method, boiled down: as §1
The test system of data set [6] is Pichia kudriavzevii. Kind of data set: Fungicidal activity against Candida krusei at 20 ug/ml. Format: functional, organism-based. An outline of the steps: as §1
Another data set deals with Vero. Kind of data set: Cytotoxicity against african green monkey Vero cells upto 23.8 […] by neutral dye assay. It counts as cell-based, Chlorocebus sabaeus. An outline of the steps:
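Vero monkey kidney cells were exposed to compound up to a highest concentration of 23.8, with viability read by neutral red uptake.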

The subject of the next data set is Leishmania donovani. Kind of data set: Antileishmanial activity against Leishmania donovani promastigote by Alamar Blue assay. It counts as functional, organism-based. For orientation: Alamar Blue is a resazurin reagent that responds to reducing activity.
The nature of data set [7]: Inhibition of beta-hematin formation. It counts as functional.
Data set [8] concerns Cryptococcus neoformans. Kind of data set: Fungicidal activity against Cryptococcus neoformans at 20 ug/ml. Format: functional, organism-based. An outline of the steps: as §1
In the next data set the test system is Pseudomonas aeruginosa. Kind of data set: Antimicrobial activity against Pseudomonas aeruginosa ATCC 27853 by CLSI method. It counts as functional, organism-based. An outline of the steps: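 Antibacterial testing used CLSI/NCCLS broth dilution for aerobically growing bacteria, with 20 as the highest test concentration.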
Another data set has as its system Escherichia coli. Kind of data set: Antimicrobial activity against Escherichia coli ATCC 35218 by CLSI method. It counts as functional, organism-based.
The test system of another data set is Aspergillus fumigatus. Kind of data set: Antifungal activity against Aspergillus fumigatus. It counts as functional, organism-based. An outline of the steps:
as §2

Data set [9] relates to Pichia kudriavzevii. Kind of data set: Antifungal activity against Candida krusei at 20 ug/ml. Format: functional, organism-based. An outline of the steps: as §1
The subject of data set [10] is Mycobacterium intracellulare. Kind of data set: Antimicrobial activity against Mycobacterium intracellulare ATCC 23068 by Franzblau method. Format: functional, organism-based.
For data set [11], the system named is Candida albicans. Kind of data set: Fungicidal activity against Candida albicans at 20 ug/ml. It counts as functional, organism-based. The method, boiled down:
as §1

Data set [12] relates to Plasmodium falciparum. Kind of data set: Antimalarial activity against chloroquine-sensitive Plasmodium falciparum D6 assessed as plasmodial LDH activity. Format: functional, organism-based.
Data set [13] concerns Staphylococcus aureus. Kind of data set: Antimicrobial activity against Staphylococcus aureus ATCC 29213 by CLSI method. Format: functional, organism-based.
Data set [14] deals with Staphylococcus aureus. Kind of data set: Antimicrobial activity against methicillin-resistant Staphylococcus aureus ATCC 43300 by CLSI method. It counts as functional, organism-based.
For data set [15], the system named is Plasmodium berghei. Kind of data set: Antimalarial activity against Plasmodium berghei blood-schizont in mouse malaria model assessed as elimination of parasitemia at 50 mg/kg, po for 4 days for 4 days measured after 7 days. It counts as functional, organism-based. Set-up: dose 50 mg/kg. The method, boiled down:
(§3)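 P. berghei-infected mice, 6 per group, received compound orally once daily for 4 days at 10, 25, 50 or 100 mg/kg/day. "Active" meant all treated animals were parasitaemia-negative up to D+7. "Curative" meant complete parasite elimination with survival to D+60. Outcomes were recorded as cured/total.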

In data set [16] the test system is Plasmodium berghei. Kind of data set: Antimalarial activity against Plasmodium berghei blood-schizont in mouse malaria model assessed as elimination of parasitemia at 25 mg/kg, po for 4 days for 4 days measured after 7 days. It counts as functional, organism-based. The arrangement: dose 25 mg/kg. The method, boiled down:
as §3

Data set [17] relates to Plasmodium berghei. Kind of data set: Antimalarial activity against Plasmodium berghei blood-schizont in mouse malaria model assessed as disease curative activity at 100 mg/kg, po after 60 days. It counts as functional. An outline of the steps:
as §3

A short description of data set [18]: Selectivity index, ratio of IC50 for african green monkey Vero cells to IC50 for chloroquine-sensitive Plasmodium falciparum D6. Particulars: Vero cells versus Plasmodium falciparum D6, read-out: Ratio IC50. Format: toxicity, cell-based.
A short description of data set [19]: Ratio of chloroquine IC50 to compound IC50 for inhibition of beta-hematin formation.
The nature of data set [20]: Selectivity index, ratio of IC50 for african green monkey Vero cells to IC50 for chloroquine-resistant Plasmodium falciparum W2. Format: toxicity, cell-based. The following applies: Vero cells versus Plasmodium falciparum W2, read-out: Ratio IC50.
The test system of data set [21] is Plasmodium berghei. Kind of data set: Antimalarial activity against Plasmodium berghei blood-schizont in mouse malaria model assessed as elimination of parasitemia at 10 mg/kg, po for 4 days for 4 days measured after 7 days. It counts as functional, organism-based. Set-up: dose 10 mg/kg. An outline of the steps:
as §3

As to `COc1cc(NC(C)CCCNC(=O)CC[C@@H](NC(=O)[C@H](N)CCCCN)C(=O)O)c2nc(C(C)(C)C)ccc2c1` (some centres undefined), the IC50 entry in the data set with Plasmodium falciparum [1] is “Not Active”; in the data set on Cryptococcus neoformans [4], 15.2 µg/mL (≈ 26.5 µM); in the data set on Vero, “Non-toxic”; in the data set on Leishmania donovani it was “Not Active”; in data set [7], over 1000 µM; with Plasmodium falciparum [12], “Not Active”. The result in the data set on Candida albicans [2], in the data set on Nakaseomyces glabratus [3], in the data set on Nakaseomyces glabratus [5], in the data set on Pichia kudriavzevii [6], in the data set with Cryptococcus neoformans [8] and in the data set on Pseudomonas aeruginosa was inactive. The result (in the data set on Escherichia coli; in the data set on Aspergillus fumigatus; in the data set on Pichia kudriavzevii [9]; in data set [10]; in the data set on Candida albicans [11]; with Staphylococcus aureus [13]) was inactive. Moreover, the result with Staphylococcus aureus [14] was inactive. The same compound registered an MIC against Cryptococcus neoformans [4] of 20 µg/mL (≈ 34.9 µM). Further, in the data set on Leishmania donovani, the IC90 entry is “inactive”.
For the compound `COc1cc(NC(C)CCCNC(=O)C[C@H](NC(=O)[C@@H](N)CCCCN)C(=O)O)c2ncccc2c1` (some centres undefined), the outcome with Plasmodium berghei [15], with Plasmodium berghei [16] and in the data set with Plasmodium berghei [21] was Active. Besides, the IC50 in the data set on Plasmodium falciparum [1] (Plasmodium falciparum, W2, read-out: IC50) was 0.26 µg/mL (≈ 0.517 µM); with Vero it was “Non-toxic”; in the data set with Leishmania donovani it was “Not Active”; in data set [7] it was 5.8 µM; in the data set on Plasmodium falciparum [12] (Plasmodium falciparum, D6, read-out: IC50), 0.13 µg/mL (≈ 0.259 µM). Also, the Activity in the data set with Plasmodium berghei [17] is 100%. Also, the selectivity ratio in [18] is over 183; in data set [20], over 91.5. For the same compound, the Ratio IC50 in data set [19] amounted to 16. For the same compound, the IC90 result in the data set on Leishmania donovani was “inactive”. Moreover, the result (in the data set on Pseudomonas aeruginosa; with Escherichia coli; in data set [10]; in the data set with Staphylococcus aureus [13]; with Staphylococcus aureus [14]) was inactive.
